Bioassay records from PubChem BioAssay.
T cruzi repl = blocks replication of Trypanosoma cruzi; 1.4% of 300,000 active; AID 1885; inhibition, % (no concentration beside the values); T. cruzi beta-gal in NIH3T3, luminescence, 90 h;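 active means mean inhibition across valid replicates above about 55%, limit read from the data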;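 further: signal also drops with host cell toxicity which is not excluded here; higher percent means less beta-gal luminescence so fewer parasites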
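assay system = mouse NIH/3T3 fibroblasts infected with β-gal-expressing T. cruzi Tulahuen C4 | input = 5,000 NIH/3T3 host cells per well | buffer or medium = DMEM plus 2% FBS | timing = 3 h host attachment, then at least 90 h co-culture | measured by = GalScreen luminescence, 60 min | evaluation = luminescence reflecting intracellular parasite burden, expressed as percent inhibition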
HSF-1 act = increases HSF-1 driven luciferase reporter signal. activation, % at 9 µM. 1.7% of 300,000 active. AID 504408. NIH3T3-HGL HSF-1 luciferase reporter, MG132, 8 h; 100% = twice DMSO control signal;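 active means mean replicate activation of at least 50% with a set share of replicates each reaching 50%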
Hsp70 activator = transcriptional activators of Hsp70 | activation, % at 10 µM | HeLa Hsp70 promoter luciferase reporter, luminescence; scaled: vehicle 0, proteasome-inhibitor control 100% | 0.04% of 200,000 active;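 active means activation above the mean across all tested compounds plus 3 SD, cutoff set per campaign, cut at about 5.5% in these data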
Lmaj promast = Leishmania major promastigote growth inhibition | Leishmania major promastigotes, resazurin fluorescence viability | inhibition, % at 10 µM | 9% of 200,000 active | AID 1063; in the data active means inhibition above about 50%;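 further: promastigotes grown with compound for 44 hours at 28 °C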
HSF1 inhib = HSF1 inhibition; NIH3T3-HGL HSE-luciferase, MG132-induced, luminescence 8 h; hits give low values; activity change, negative = inhibition, % at 7.5 µM (by protocol); 0.77% of 300,000 active; AID 2098;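 active means more than half of replicate wells show activity change below -50%, luminescence cut by over half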;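 further: luciferase reports HSF-1 transcriptional activity via heat shock element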
Each line names hits and unclear results; the compound was inactive in the other large screens. The full list was thinned out, with hits kept by preference.

O=S(=O)(c1ccc(Cl)cc1)N1CCSC1c1ccco1 (configuration not stated)	none (no result: HSF-1 act, HSF1 inhib)
COc1ccc(-n2nc([N+](=O)[O-])c(=NCc3ccco3)n2O)cc1	none
Cc1ccc(-n2nc(-c3ccc(OC(F)(F)F)cc3)cc2N)cc1C	none (no result: Hsp70 activator, Lmaj promast)
COc1cccc(NC(=O)CSc2nc3ccsc3c(=O)n2-c2ccc(C(=O)O)cc2)c1	none
Nc1cnn(Cc2ccc(F)cc2)c1	HSF-1 act 56.3
Cc1nc2ncnn2c(N2CCN(C(c3ccccc3)c3ccccc3)CC2)c1C	Lmaj promast 68
N#Cc1cccc(NC(=O)CSc2ccc3c4c(cccc24)C(=O)c2ccccc2-3)c1	none
O=C1CCCC(=O)N1c1ccc(NCCOCCO)c([N+](=O)[O-])c1	none
S=C(NCc1ccccc1)NCc1cccc(CNC(=S)NCc2ccccc2)c1	Lmaj promast 85
S=C(Nc1ccc(Cl)cc1Cl)NC1CCN(Cc2ccccc2)CC1	Lmaj promast 92
O=C(CSc1nc2ccccc2c(=O)n1-c1cccc(C(F)(F)F)c1)NC1CC1	none
CCOC(=O)c1c(C)n(CCNC(C)=O)c2ccc(OC)cc12	none
Cc1ccc(C(=O)NCCN2C3=NC[C@H](C(C)C)N3C[C@H]2Cc2ccc(O)cc2)cc1Br	none
COc1ccc(-c2c(C#N)c(N)nc3c2CCc2ccccc2-3)cc1OC	none
Cc1ccc(NC(=O)N2CCCCC2)cc1[N+](=O)[O-]	none (no result: Hsp70 activator, Lmaj promast)
CCOC(=O)c1ccc(NC(=S)N(CCCN2CCCCCC2)Cc2ccco2)cc1	Lmaj promast 100
Clc1ccc(SCc2nc3ccccc3[nH]2)cc1	HSF-1 act 56
CN1CCN(C(=O)c2ccccc2Nc2ccc(SC(F)F)cc2)CC1	none
Fc1ccc(Cn2cnc3ccccc32)cc1	none
N#Cc1ccccc1OCC(=O)N(C1CCCCC1)C1CCS(=O)(=O)C1 (configuration not stated)	none (no result: Hsp70 activator, Lmaj promast)
O=c1c2ccccc2[nH]c(=S)n1CCCN1CCC(Cc2ccccc2)CC1	T cruzi repl 56 (no result: Hsp70 activator, Lmaj promast)
Cc1nn(CCCC(=O)NCCc2ccccc2)c(C)c1[N+](=O)[O-]	none
Cc1ccc(N2C(=O)C(NC(=O)c3ccccc3)(C(F)(F)F)C3=C2CC(C)(C)CC3=O)cc1 (configuration not stated)	Lmaj promast 89.0
COC(=O)c1ccc(C)c(NC(=O)CCNC(=O)c2ccc([N+](=O)[O-])cc2)c1	none
Cc1ccc(C(C)c2c(C)c([N+](=O)[O-])cc(C)c2[N+](=O)[O-])cn1 (configuration not stated)	none (no result: Hsp70 activator, Lmaj promast)
Nc1ccc(N2CCCCC2)cc1N1CCCCC1	T cruzi repl 62, Lmaj promast 100
C=C(C)C1CC=C(C)/C(=N/NC(=O)COc2cccc(C)c2)C1 (configuration not stated)	none
NC(=S)N=Nc1c(O)[nH]c2c(Br)cc(Br)cc12	none
CCOc1ccc(C(=O)Nc2cccc(-c3nc4ccccc4[nH]3)c2C)cc1[N+](=O)[O-]	Lmaj promast 51
COc1cccc2c1OCC(CN1CCN(CCC(C)C)C(CCO)C1)=C2 (configuration not stated)	Lmaj promast 70
O=C(CSc1nccc(=O)[nH]1)NN(c1ccccc1)c1ccccc1	none
COC(=O)c1cc(C(=O)OC)n(Cc2ccc(F)cc2)c1C	none
CCOCCCNC(=O)c1cn(C)c2ccc(S(=O)(=O)N3CCCC3)cc2c1=O	none (no result: Hsp70 activator, Lmaj promast)
CCCCNC(=S)N/N=C/c1cccc(OCC)c1O	HSF-1 act 81 (no result: Hsp70 activator, Lmaj promast)
Cc1csc(NC(=O)CSc2nc3ccccc3c3c2CCCC3)n1	HSF-1 act 58.1
COc1ccc(CCNCC(O)COc2cccc(Br)c2)cc1 (configuration not stated)	Lmaj promast 52
O=[N+]([O-])c1cccc(-c2cn(-c3ccccc3)c(=S)[nH]2)c1	HSF-1 act 74
Cc1ccc(NC(=S)N/N=C/c2ccc([N+](=O)[O-])s2)cc1	T cruzi repl 63, HSF-1 act inconclusive, Lmaj promast 89
COc1cc(CNCCC2CCOC(C)(C)C2)ccc1O (configuration not stated)	Lmaj promast 57
COc1ccc(/C=N/NC(=O)c2ccc(CSc3nc(C)cc(C)n3)cc2)cc1O	none
